Results on 9 molecules are retold here after PMC12107431 (Nucleic Acids Research, 2025).

Where “and” joins values, the source holds several entries; their conditions need not be identical. Equal values may be shown once. No end group written: not given here.

To fix the notation:
B2: ETO2-NHR3-4 (NHR3 and NHR4 domains of human ETO2, residues 480-597) (domain or fragment, UniProt O75081 480-597, looked up)
chain: GYVPEDIWRKAEEAVNEVKRQAMSELQKAVSDAERKAHELITTERAKMERALAEAKRQASEDALTVINQQEDSSESCWNCGRKASETCSGCNAARYCGSFCQHRDWEKHHHVCGQSLQ
B4: (M)PPPLx4 (GATAD2A residues 177-284, four polyproline-leucine motifs) (peptide, UniProt Q86YP4 177-284, looked up)
chain: QKPTGSVGSTVTTPPPLVRGTQNIPAGKPSLQTSSARMPGSVIPPPLVRGGQQASSKLGPQASSQVVMPPLVRGAQQIHSIRQHSSTGPPPLLLAPRASVPSVQIQGQ

For data set [1], the target named is T1, ETO2-NHR4 (Homo sapiens, UniProt O75081).
T1 sequence (O75081 551-597): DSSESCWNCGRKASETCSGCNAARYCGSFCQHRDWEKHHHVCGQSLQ
In words: 15N-HSQC chemical shift perturbation titration. The format is binding.

In data set [2] the target is NHR3 domain of ETO. The conditions noted are these: PKA (RIIα) binding to NHR3 domain of ETO; cited from earlier work.
Data set [3] concerns ETO2-NHR3-4. The data set is described as follows: ITC with ETO2-NHR3-4 in the presence of PKA. The conditions noted are these: ITC KD with vs without PKA (RIIα). It counts as binding, human. Put shortly:
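ETO2-NHR3-4 (50 μM) is premixed at a 2:1 molar ratio with PKA (RII)α residues 1–45 (100 μM), both bacterially expressed and purified by Ni affinity, TEV cleavage and size exclusion. N-CoRx2A or PPPLx2A peptide (250 μM) is titrated in: 20 × 2 μL injections 180 s apart at 25 °C, in 25 mM Bis-Tris pH 7.2, 100 mM NaCl, 1 mM DTT, 50 μM ZnSO4. KD is fitted by software and reported as mean ± SD of two runs.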

The target in data set [4] is B2. In words: ITC.
Data set [5] addresses B2. The data set is described as follows: ITC. This is another data set of the same source.
Data set [6] deals with the molecule itself. The data set is described as follows: SEC-MALS. Background: SEC sorts molecules by how far they enter the pores of the column.
The target of data set [7] is T1, ETO2-NHR4. The data set is described as follows: Isothermal titration calorimetry. The format is binding. The conditions noted are these: all four motifs vs single motifs.
In data set [8] the test system is ETO2-NHR3-4. In words: Isothermal titration calorimetry. It counts as binding, human. The settings on record: ITC KD ratio.
Data set [9] has as its target B4. In words: ITC. On the technique in general: Isothermal titration calorimetry measures the heat released or taken up as one component is titrated into another.

Usually Kd stands for the free concentration of one partner at which half of the binding sites on the other are occupied at equilibrium, for simple one-to-one binding. In the case of KYGASSQVVMPPLVRGAQQ-NH2 [MPPL-3], the Kd in data set [1] amounted to 249 ± 3 µM.

As for “PKA (RIIα): cAMP-dependent protein kinase type II-alpha regulatory subunit; residues 1–45 used here”, the dissociation constant Kd in [2] was 0.128 µM. Consider “PPPLx2A: bacterially expressed GATAD2A residues 177–235, first two motifs (QKPTGSVGSTVTTPPPLVRGTQNIPAGKPSLQTSSARMPGSVIPPPLVRGGQQASSKLG; also: C-terminal Twin-Strep-tag, state not given here)”, for which, in data set [3], the “reduction of affinity for ETO2-NHR3-4 by PKA (RIIα)” value was “approximately 10 fold”.

B1: PPPLx2A (GATAD2A residues 177-235, first two motifs) (peptide, UniProt Q86YP4 177-235, looked up)
chain: QKPTGSVGSTVTTPPPLVRGTQNIPAGKPSLQTSSARMPGSVIPPPLVRGGQQASSKLG
For B1, the Kd in data set [4] came to 6 µM. Further, in data set [5], the “KD in the presence of PKA (RIIα)” value was determined as 50 µM.

In general, stoichiometry N refers to the number of molecules, sites or subunits per partner or assembly. In the case of B2, the “stoichiometry N” value in data set [6] was 2 and 4.

B3: ETO2-NHR3-4 (V497I/A501L) (domain or fragment, human, UniProt O75081 480-597, looked up)
chain: GYVPEDIWRKAEEAVNEIKRQLMSELQKAVSDAERKAHELITTERAKMERALAEAKRQASEDALTVINQQEDSSESCWNCGRKASETCSGCNAARYCGSFCQHRDWEKHHHVCGQSLQ
In the case of B3, the “stoichiometry N” value in data set [6] came to 4. Regarding B4, the Kd in data set [4] turned out to be 3 µM.

B5: (M)PPPLx4: bacterially expressed GATAD2A residues 177–284 with four (M)PPPL motifs and C-terminal Twin-Strep-tag (protein)
chain: QKPTGSVGSTVTTPPPLVRGTQNIPAGKPSLQTSSARMPGSVIPPPLVRGGQQASSKLGPQASSQVVMPPLVRGAQQIHSIRQHSSTGPPPLLLAPRASVPSVQIQGQ
modifications: left off: thioredoxin, N-terminal, cleaved | His6, N-terminal, cleaved | Twin-Strep-tag, C-terminal, state not stated
As for B5, in [7], the “increase of binding affinity compared to the individual binding sites” value is given as “up to 10 fold”. The “increase of binding affinity with ETO2-NHR3-4 compared to the NHR4 domain alone” value in [8] is recorded as 10 fold. DSSESCWNCGRKASETCSGCNAARYCGSFCQHRDWEKHHHVCGQSLQ (domain or fragment, UniProt O75081 551-597, looked up) [ETO2-NHR4 (NHR4 domain of human ETO2, residues 551-597)] showed a Kd in [9] of 30 µM.
